Shown are actives, neighbours in structure and some others; about 3.7% of the full set was active somewhere.
KCNK9 inh: human KCNK9 channel inhibition; Q9NPC2; 1.2% of 310,000 active; B-score at 10 µM; HEK293 KCNK9, FluxOR thallium flux fluorescence; hits give low values;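 active means ratio B-score over 3 SD below the library mean, with starting fluorescence within 5 SD of its mean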;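 further: negative B-score means less thallium flux so channel inhibition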
hERG protect: hERG (human) protection from proarrhythmic block; CHO-hERG, FluxOR thallium flux, dofetilide IC70 present; activation (rescue from dofetilide block), less the hit threshold, % at 10 µM; 0.51% of 310,000 active;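 active means activation above the mean of controls blocked by dofetilide plus 5 SD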;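 further: thallium influx through hERG after potassium depolarization seen as dye fluorescence rise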
Kir21 block: blocks the mouse Kir2.1 inward-rectifier potassium channel; P35561; HEK293-Kir2.1, FluxOR thallium flux fluorescence; hits give low values; B-score at 10 µM; 0.85% of 310,000 active; AID 1672;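 active means fluorescence ratio B-score at or below minus 3 SD of library scores, with starting-brightness B-score within 2 SD, cut at about -4.2 in these data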;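 further: channel flux triggered by added potassium and thallium sulfate stimulus; B-score of peak minus minimum fluorescence over baseline after thallium stimulus; more negative B-score means stronger Kir2.1 block with less thallium influx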
Target sequence (P35561 whole entry, looked up): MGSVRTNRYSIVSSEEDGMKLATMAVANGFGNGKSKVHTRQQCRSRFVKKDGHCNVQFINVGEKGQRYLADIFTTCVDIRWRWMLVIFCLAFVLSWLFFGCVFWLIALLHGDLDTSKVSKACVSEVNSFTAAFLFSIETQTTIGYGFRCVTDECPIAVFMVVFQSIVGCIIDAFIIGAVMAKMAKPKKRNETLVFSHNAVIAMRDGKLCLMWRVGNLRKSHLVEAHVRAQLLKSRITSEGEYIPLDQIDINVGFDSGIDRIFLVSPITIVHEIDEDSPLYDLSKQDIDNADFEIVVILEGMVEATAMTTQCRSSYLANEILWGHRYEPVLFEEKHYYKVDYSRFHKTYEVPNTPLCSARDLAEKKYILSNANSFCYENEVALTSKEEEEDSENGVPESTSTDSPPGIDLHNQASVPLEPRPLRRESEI
KCNQ1 act: potentiators or activators of human KCNQ1 potassium channel. P51787. CHO-K1 KCNQ1, thallium flux FluxOR fluorescence; hits give high values. B-score at 10 µM. 0.35% of 310,000 active. AID 2648;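 active means fluorescence ratio B-score, a plate-corrected score, at least three library SD, with initial intensity B-score within 5 SD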
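Schedule – 37 °C overnight plating, 90-min dark dye load, 20-min compound pretreatment · System – stable KCNQ1 CHO-K1 line · Probe or stimulus – thallium- and potassium-containing depolarizing buffer · Measured by – kinetic FluxOR fluorescence, 10 s baseline plus 110 s post-stimulus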
KCNK3 inh: human KCNK3 channel inhibition, primary screen. CHO-KCNK3 thallium flux, FluxOR fluorescence; hits give low values. AID 602410. O14649. B-score at 10 µM. 0.84% of 340,000 active;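 active means B-score under library mean minus 4 SD, starting fluorescence ratio at most library mean plus 5 SD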;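 further: more negative B-score means stronger inhibition of thallium flux through KCNK3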
KCNQ1 inh: inhibitors of human KCNQ1 potassium channel | P51787 | CHO-K1 KCNQ1, FluxOR thallium flux fluorescence; hits give high values | B-score at 10 µM | 1.3% of 310,000 active;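 active means compounds whose thallium flux B-score, printed positive for inhibition, exceeds three library SD while starting fluorescence stays within three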;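 further: channel opened by potassium depolarization with thallium stimulus after 20 min compound exposure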
A number is an active result; - = inactive; . = no result given.

SMILES	KCNK9 inh	hERG protect	Kir21 block	KCNQ1 act	KCNK3 inh	KCNQ1 inh
CCc1ccc(NC(=O)C2CCCN2S(=O)(=O)c2ccc3c(c2)n(C)c(=O)c(=O)n3C)cc1 (stereo not drawn)	-	-	-	-	-	-
COc1ccc(S(=O)(=O)Nc2nc3ccccc3s2)cc1OC	-	4.7	-	-	-	-
COc1ccc(C(=O)C2CCCN(Cc3cccn3-c3ccccn3)C2)cc1F (stereo not drawn)	-	-	-	-	-	-
CSc1nnc(-c2cc(-c3ccc(C)cc3)nc3ccccc23)o1	-7.4	-	-	-	-	-
O=C(CN1CCOCC1)Nc1ccccc1F	-	-	-	-	-	-
COC(=O)C1Cc2c([nH]c3ccccc23)C2(CCN(Cc3ccccc3)CC2)N1 (stereo not drawn)	-	-	-6.8	-	-	-
Cc1snnc1C(=O)NC(=S)Nc1ccccc1	-	11.5	-	9	-	-
COc1ccc(C2=NS(=O)(=O)N(C)C(C(=O)Nc3ccc4c(c3)OCO4)=C2)cc1	.	.	.	.	-	.
CC1(C)Cc2c(sc3c2c(=N)n(Cc2ccco2)c(=O)n3Cc2ccc(Cl)cc2)CO1	-	-	-	-	-	8
CCOc1ccc(C(O)(c2ccccc2OC)C(CN2CCCC2)c2ccccc2)cc1 (stereo not drawn)	-	-	-	-	-	11
O=C(c1ccncc1)N1CCCC(N2CCN(c3cccc(C(F)(F)F)c3)CC2)C1 (stereo not drawn)	-	-	-	-	-	-
C=CC[C@H]1CC(Cc2ccccc2)=C[C@H](CC=C)N1	-	-	-6.55	-	-	-
Cc1ccccc1/C=C/C(=O)c1ccc([N+](=O)[O-])o1	-	-	-	-	.	7
O=C(O)c1sccc1NC(=O)c1c(Cl)cccc1Cl	-	-	-	-	-	-
CC(C)c1ccc(-n2cnn(-c3ncccc3[N+](=O)[O-])c2=O)cc1	-	-	-	-	-	-
NNc1ccc2c(C(F)(F)F)cc(C(F)(F)F)nc2n1	-	-	-	-	-	-
Cc1cc(C(=O)Cn2cnc3ccccc3c2=O)c(C)n1C1CC1	-	-	-	-	-	-
Cc1ccc(N=c2oc3cc(O)ccc3cc2C(N)=O)cc1	-	-	-	-	-	-
c1coc(CSSCc2ccco2)c1	.	.	.	.	-	.
O=C(CCNC(=O)c1ccc(Cl)cc1)Nc1ccccc1N1CCCCC1	-	-	-4.6	-	-	-
CCOc1nc2cnccc2n(CC(=O)Nc2ccccc2C(=O)OC)c1=O	-	-	-	-	-	-
O=C(O)CSc1nc(SCc2ccccc2Cl)nc2c1CCCC2	-	-	-	-	-	-
O=C(C[C@H]1C[C@H](C(=O)N2CCCCC2)[C@@]2(CCc3ccccc3)c3[nH]c4cc(-c5ccco5)ccc4c3CCN2C1=O)NCc1cccc(C(F)(F)F)c1	.	.	.	.	-	.
CCOc1cccc(C(=O)NC(=S)Nc2ccccc2)c1	-	-	-	-	-	-
O=C(Cn1cnc2c(NC(=O)OCc3ccccc3)ncnc21)NCc1ccccn1	.	.	.	.	-	.
SMILES	KCNK9 inh	hERG protect	Kir21 block	KCNQ1 act	KCNK3 inh	KCNQ1 inh
O=C(/C=C/c1cn(-c2ccccc2)nc1-c1cccc(Cl)c1)N1CCN(c2ccccn2)CC1	-	-	-	-	-	7
COc1ccc(-c2csc(NC(=S)NC(=O)c3cccs3)n2)cc1Br	-	8.6	-	9	-	-
COc1ccccc1N1CCN(C(c2ccccc2Cl)c2nnnn2C(C)(C)C)CC1 (stereo not drawn)	.	.	.	.	-	.
Cc1c(Cl)cccc1NC(=O)CN1CCC(C(O)(c2ccccc2)c2ccccc2)CC1	-	-	-	-	-	11
Cc1noc(C)c1S(=O)(=O)NCc1cccc(Cl)c1	.	.	.	.	-11	.
CC(C)c1ccc(/C=C/C(=O)NC(=S)Nc2ccc(CN3CCOCC3)cc2)cc1	-	-	-	-	-	9
CCCCc1c(C)nc2ccc(Br)cc2c1SCCC#N	-7.7	-	-	-	.	-
O=C1NC(c2ccccc2)=NC1(NS(=O)(=O)c1ccccc1)C(F)(F)F (stereo not drawn)	-	-	-	-	-	-
CNc1oc(Cc2cccc3ccccc23)nc1C#N	-	-	-	-	-	-
Cc1ccc(C)c(N(CC(=O)NCCSCc2ccco2)S(C)(=O)=O)c1	-	-	-	-	-	-
CCc1cc2c(SCC#N)ncnc2s1	-	-	-	-	-	-
CCN(CC)c1ccc(C=C2C(=O)OC(c3ccccc3)OC2=O)cc1 (stereo not drawn)	-	-	-	-	-	-
CN(CC(=O)Nc1ccc(OC(F)(F)F)cc1)C1CCCCC1	-	-	-	-	-	-
Cn1c(=O)cc(SCC(=O)NCCC2=CCCCC2)c2ccccc21	-	-	-5.5	-	-	-
CCCCCC(=O)Nc1cccc(-c2nc3ncccc3o2)c1	-7.4	-	-	-	-	-
CC1CCCCN1C(=O)c1ccc(C(=O)N2CCCCC2C)cc1 (stereo not drawn)	-	-	-	-	-	-
Cc1nc2c(-c3ccc(F)cc3)cnn2c2c1CCC2	-	-	-	-	-	-
CN(c1ccccc1)S(=O)(=O)c1cccc(C(=O)OCC(=O)NCc2ccccc2)c1	.	.	.	.	-	.
O=C(COC(=O)CNC(=O)c1ccc([N+](=O)[O-])o1)Nc1ncc(C(F)(F)F)cc1Cl	.	.	.	.	-	.
CN(CCCCOc1ccc(F)cc1)Cc1ccccc1	-	-	-	-	-	-
O=[N+]([O-])c1cc(C(F)(F)F)ccc1NCCCCNS(=O)(=O)c1ccc(Cl)cc1	-	-	-	-	-	-
Cc1c(O)ccc2cc(S(=O)(=O)c3ccccc3)c(=O)oc12	-	-	-	-	-	11
CC1=CC2=NC(=O)/C(=C\c3cccn3CCOc3cccc(C)c3)C(=N)N2O1	-6.98	-	-	-	-	-
COc1ccc(C=CC(=O)c2ccc(OC)c(OC)c2O)cc1OC	.	.	.	.	-	.
Cc1ccc(C(C(=O)NC2CCCCC2)N(CC2CCCO2)C(=O)CCCC(=O)Nc2ccccn2)cc1 (stereo not drawn)	-	-	-	-	-	-
Cc1sc2ncnc(SCC(=O)c3ccc(O)cc3O)c2c1C	-	-	-	8	-	-

Screening data deposited in PubChem BioAssay by Johns Hopkins Ion Channel Center.
